Source: ChEMBL document CHEMBL4390662, “Design, synthesis and biological evaluation of novel α-acyloxy carboxamides via Passerini reaction as caspase 3/7 activators” (Eur J Med Chem, 2019)
Activity calls are given as the source filed them. The calls are words filed in the database; no cut-off is given here.

Legend:
HepG2 [1] = test: Induction of apoptosis in human HepG2 cells assessed as late apoptotic cells at IC50 incubated for 72 hrs by annexin V/propidium iodide staining based flow cytometry (reference value: 0.1 +/- 0.001%); format: functional
HepG2 [2] = test: Induction of apoptosis in human HepG2 cells assessed as necrotic cells level at IC50 incubated for 72 hrs by annexin V/propidium iodide staining based flow cytometry (reference value: 0.87%); format: functional
MCF7 [3] = test: Induction of apoptosis in human MCF7 cells assessed as late apoptotic cells level at IC50 incubated for 72 hrs by annexin V/propidium iodide staining based flow cytometry (reference value: 0.01%); format: functional
HepG2 [4] = test: Cytotoxicity against human HepG2 cells assessed as cell growth inhibition incubated for 72 hrs by MTT assay; format: functional, cell-based; details: HepG2, 72 h
In short: (§1)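 Cells grown in RPMI-1640 with 10% FBS and seeded at 5×10^3 per well. After 24 h, serial concentrations given for 72 h at 37°C, 5% CO2. Then 5 mg/mL MTT stock added for 3 h, formazan dissolved in DMSO, A570 read. IC50 calculated from the curves.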

NFS-60 [5] = test: Induction of apoptosis in mouse NFS60 cells assessed as necrotic cells level at IC50 incubated for 72 hrs by annexin V/propidium iodide staining based flow cytometry (reference value: 0.01%); format: functional
NFS-60 [6] = test: Induction of caspase-independent apoptosis in mouse NFS60 cells assessed as AIF1 release level using tetramethylbenzidine as substrate incubated for 1 hr by ELISA (reference value: 2.37 +/- 0.035 ng/ml); format: functional
In short: (§2)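 Extracts of untreated and treated cells added to anti-AIF1-coated wells. Incubated 1 h with HRP-conjugated antibody, washed, then TMB substrate added. Reaction stopped after 10 min and read at 450 nm. AIF1 reported in ng/mL, mean ± SEM.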

NFS-60 [7] = test: Induction of apoptosis in mouse NFS60 cells assessed as early apoptotic cells level at IC50 incubated for 72 hrs by annexin V/propidium iodide staining based flow cytometry (reference value: 0.46%); format: functional
HepG2 [8] = test: Induction of apoptosis in human HepG2 cells assessed as early apoptotic cells at IC50 incubated for 72 hrs by annexin V/propidium iodide staining based flow cytometry (reference value: 0.78 +/- 0.09%); format: functional
NFS-60 [9] = test: Induction of apoptosis in mouse NFS60 cells assessed as late apoptotic cells level at IC50 incubated for 72 hrs by annexin V/propidium iodide staining based flow cytometry (reference value: 0.01%); format: functional
HepG2 [10] = test: Induction of caspase-independent apoptosis in human HepG2 cells assessed as AIF1 release level using tetramethylbenzidine as substrate incubated for 1 hr by ELISA (reference value: 1.18 +/- 0.06 ng/ml); format: functional; in short: as §2
MCF7 [11] = test: Cytotoxicity against human MCF7 cells assessed as cell growth inhibition incubated for 72 hrs by MTT assay; format: functional, cell-based; details: MCF7, 72 h; in short: as §1
MCF7 [12] = test: Induction of apoptosis in human MCF7 cells assessed as total apoptotic cells at IC50 incubated for 72 hrs by annexin V/propidium iodide staining based flow cytometry (reference value: 0.48 +/- 0.01%); format: functional
NFS-60 [13] = test: Induction of apoptosis in mouse NFS60 cells assessed as early apoptotic cells at IC50 incubated for 72 hrs by annexin V/propidium iodide staining based flow cytometry (reference value: 0.02 +/- 0.01%); format: functional
[14] = Selectivity index, ratio of IC50 for human WI38 cells to IC50 for human HepG2 cells; format: toxicity; details: WI38 cells versus HepG2 cells, read-out: Ratio IC50
In short: (§3)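 SI calculated as IC50 on normal Wi-38 fibroblasts divided by IC50 on the cancer cell line. Both came from 72 h MTT assays.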

MCF7 [15] = test: Induction of apoptosis in human MCF7 cells assessed as induction of cell shape loss by phase contrast inverted fluorescence microscopy; format: functional, cell-based
NFS-60 [16] = test: Induction of apoptosis in mouse NFS60 cells assessed as total apoptotic cells at IC50 incubated for 72 hrs by annexin V/propidium iodide staining based flow cytometry (reference value: 0.495 +/- 0.01%); format: functional
HepG2 [17] = test: Induction of apoptosis in human HepG2 cells assessed as induction of cell shape loss by phase contrast inverted fluorescence microscopy; format: functional, cell-based
MCF7 [18] = test: Induction of caspase-independent apoptosis in human MCF7 cells assessed as AIF1 release level using tetramethylbenzidine as substrate incubated for 1 hr by ELISA (reference value: 2.28 +/- 0.06 ng/ml); format: functional; in short: as §2
HepG2 [19] = test: Induction of apoptosis in human HepG2 cells assessed as induction of cell shrinkage by phase contrast inverted fluorescence microscopy; format: functional, cell-based
[20] = Selectivity index, ratio of IC50 for human WI38 cells to IC50 for mouse NFS60 cells; in short: as §3
MCF7 [21] = test: Induction of apoptosis in human MCF7 cells assessed as early apoptotic cells at IC50 incubated for 72 hrs by annexin V/propidium iodide staining based flow cytometry (reference value: 0.47 +/- 0.01%); format: functional
HepG2 [22] = test: Induction of apoptosis in human HepG2 cells assessed as viable cells level at IC50 incubated for 72 hrs by annexin V/propidium iodide staining based flow cytometry (reference value: 98.97%); format: functional
MCF7 [23] = test: Induction of apoptosis in human MCF7 cells assessed as viable cells level at IC50 incubated for 72 hrs by annexin V/propidium iodide staining based flow cytometry (reference value: 99.5%); format: functional
NFS-60 [24] = test: Cytotoxicity against mouse NFS60 cells assessed as cell growth inhibition incubated for 72 hrs by MTT assay; format: functional, cell-based; details: NFS-60, 72 h; in short: as §1
HepG2 [25] = test: Induction of apoptosis in human HepG2 cells assessed as early apoptotic cells level at IC50 incubated for 72 hrs by annexin V/propidium iodide staining based flow cytometry (reference value: 0.05%); format: functional
NFS-60 [26] = test: Induction of apoptosis in mouse NFS60 cells assessed as caspase 3/7 activity using DEVD aminoluciferin as substrate at IC50 after 24 hrs […] relative to control; format: functional
In short: (§4)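 Caspase 3/7 activation measured with Caspase-Glo 3/7 kit using a luminogenic caspase-cleavable substrate. […] Reported as percent activation, mean ± SEM.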

HepG2 [27] = test: Induction of apoptosis in human HepG2 cells assessed as total apoptotic cells at IC50 incubated for 72 hrs by annexin V/propidium iodide staining based flow cytometry (reference value: 0.169 +/- 0.02%); format: functional
HepG2 [28] = test: Induction of apoptosis in human HepG2 cells assessed as caspase 3/7 activity using DEVD aminoluciferin as substrate at IC50 after 24 hrs by fluorescence assay relative to control; format: functional; in short: as §4
[29] = Selectivity index, ratio of IC50 for human WI38 cells to IC50 for human MCF7 cells; format: toxicity; details: WI38 cells versus MCF7 cells, read-out: Ratio IC50; in short: as §3
NFS-60 [30] = test: Induction of apoptosis in mouse NFS60 cells assessed as late apoptotic cells at IC50 incubated for 72 hrs by annexin V/propidium iodide staining based flow cytometry (reference value: 0.015 +/- 0.01%)
NFS-60 [31] = test: Induction of apoptosis in mouse NFS60 cells assessed as viable cells level at IC50 incubated for 72 hrs by annexin V/propidium iodide staining based flow cytometry (reference value: 99.52%); format: functional

Compound | Activity (HepG2 [1]) | Activity (HepG2 [2]) | Activity (MCF7 [3]) | IC50 (HepG2 [4]) | Activity (NFS-60 [5]) | Activity (NFS-60 [6]) | Activity (NFS-60 [7]) | Activity (HepG2 [8]) | Activity (NFS-60 [9]) | Activity (HepG2 [10]) | IC50 (MCF7 [11]) | Activity (MCF7 [12]) | Activity (NFS-60 [13]) | selectivity ratio [14] | Activity (MCF7 [15]) | Activity (NFS-60 [16]) | Activity (HepG2 [17]) | Activity (MCF7 [18]) | Activity (HepG2 [19]) | Ratio IC50 [20] | also measured
O=C(OC1(C(=O)Nc2ccc([N+](=O)[O-])cc2)CCCCC1)c1ccc([N+](=O)[O-])cc1 | 23.385% | 19.9% | 18.31% | 14.1 nM | 24.58% | 2.44 ng/mL | 2.41% | 18.43% | 17.56% | 1.28 ng/mL | 8.7 nM | 44.505% | 22.83% | 54 | Active | 41.795% | Active | 2.34 ng/mL | Active | 98.831 | Activity (MCF7 [21]): 24.065%; Activity (HepG2 [22]): 57.37%; Activity (MCF7 [23]): 54.7%; IC50 (NFS-60 [24]): 7.7 nM; Activity (HepG2 [25]): 1.95%; Activity (NFS-60 [26]): 49.59%; Activity (HepG2 [27]): 41.815%; Activity (HepG2 [28]): 50.68%; selectivity ratio [29]: 87.5; Activity (NFS-60 [30]): 18.965%; Activity (NFS-60 [31]): 55.46%
O=C(OC1(C(=O)Nc2ccc([N+](=O)[O-])cc2)CCCCC1)C(O)c1ccccc1 (stereo not drawn) | 42.85% | 7.11% | 28.9% | 7.7 nM | 21.74% | 2.47 ng/mL | 2.12% | 6.055% | 22.89% | 1.305 ng/mL | 5.01 nM | 53.129% | 21.04% | 11 | Active | 44.185% | Active | 2.36 ng/mL | Active | 10.82 | Activity (MCF7 [21]): 22.345%; Activity (HepG2 [22]): 47.87%; Activity (MCF7 [23]): 43.92%; IC50 (NFS-60 [24]): 7.8 nM; Activity (HepG2 [25]): 3.14%; Activity (NFS-60 [26]): 52.835%; Activity (HepG2 [27]): 48.905%; Activity (HepG2 [28]): 53.64%; selectivity ratio [29]: 16.8; Activity (NFS-60 [30]): 23.645%; Activity (NFS-60 [31]): 53.25%
O=C(Cc1ccccc1)OC1(C(=O)Nc2ccc([N+](=O)[O-])cc2)CCCCC1 | 27.77% | 7.13% | 20.57% | 14.2 nM | 14.8% | 2.41 ng/mL | 5.65% | 6.0649% | 18.21% | 1.23 ng/mL | 7.7 nM | 33.98% | 13.64% | 3.09 | Active | 34.129% | Active | 2.33 ng/mL | Active | 5.419 | Activity (MCF7 [21]): 11.885%; Activity (HepG2 [22]): 63.53%; Activity (MCF7 [23]): 59.23%; IC50 (NFS-60 [24]): 8.1 nM; Activity (HepG2 [25]): 2.74%; Activity (NFS-60 [26]): 45.41%; Activity (HepG2 [27]): 33.485%; Activity (HepG2 [28]): 47.64%; selectivity ratio [29]: 5.7; Activity (NFS-60 [30]): 20.09%; Activity (NFS-60 [31]): 61.34%
